Test results taken from ChEMBL document CHEMBL4689842, “EUbOPEN Chemogenomics Library wave 1” (2021).

System: U2OS
Assay: Multiplex assay against U2OS
Type: toxicity, cell-based
Conditions: human
Method in brief: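 Cells stained live at seeding with Hoechst33342, BioTracker Green Microtubule Cytoskeleton Dye, MitoTracker Red and Annexin V Alexa Fluor 680 were imaged on a CQ1 microscope at 37°C and 5% CO2 after compound addition. Their classification by CellPathfinder machine-learning gating ran from Hoechst high-intensity objects versus normal cells, to healthy, pyknosed or fragmented nuclei among normal cells, to mitotic or apoptotic among pyknosed cells. Tubulin, mitochondrial-mass and membrane-permeability phenotypes are per cents of healthy-nucleus cells.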

[1] = 12 h, 1 µM, compound concentration 1 uM, replicate 1
[2] = 12 h, 1 µM, compound concentration 1 uM, replicate 2
[3] = 12 h, 10 µM, compound concentration 10 uM, replicate 1
[4] = 12 h, 10 µM, compound concentration 10 uM, replicate 2
[5] = 24 h, 1 µM, compound concentration 1 uM, replicate 1
[6] = 24 h, 1 µM, compound concentration 1 uM, replicate 2
[7] = 24 h, 10 µM, compound concentration 10 uM, replicate 1
[8] = 24 h, 10 µM, compound concentration 10 uM, replicate 2
[9] = 48 h, 1 µM, compound concentration 1 uM, replicate 1
[10] = 48 h, 1 µM, compound concentration 1 uM, replicate 2
[11] = 48 h, 10 µM, compound concentration 10 uM, replicate 1
[12] = 48 h, 10 µM, compound concentration 10 uM, replicate 2

`CN1C(=O)[C@@H](NC(=O)c2cc3ccccc3[nH]2)N=C(c2ccccc2)c2ccccc21` [DEVAZEPIDE] was tested, and the “Population Fragmented Nuclei (%)” value [1] was 12%, the “Population Healthy Nuclei (%)” value [1] was 76% and the “Population Hoechst High Intensity Objects (%)” value [1] was 7%. The “Population Membrane Permeable-Phenotype (%)” value [1] was 3%, the “Population Mitochondria Different-Phenotype (%)” value [1] was 17% and the “Population Normal (%)” value [1] was 92%. The “Population Pyknosed Nuclei (%)” value [1] was 11%, the “Population Tubulin-Different-Phenotype (%)” value [1] was 21% and the “Total Cell Count” value [1] was 144. For the same compound, the “Population Apoptotic (%)” value [2] was 33%, the “Population Fragmented Nuclei (%)” value [2] was 4% and the “Population Healthy Nuclei (%)” value [2] was 85%. The “Population Hoechst High Intensity Objects (%)” value [2] was 5%, the “Population Membrane Permeable-Phenotype (%)” value [2] was 9% and the “Population Mitochondria Different-Phenotype (%)” value [2] was 23%. For the same compound, the “Population Mitotic Cells (%)” value [2] was 66%, the “Population Normal (%)” value [2] was 94% and the “Population Pyknosed Nuclei (%)” value [2] was 9%. For the same compound, the “Population Tubulin-Different-Phenotype (%)” value [2] was 10%, the “Total Cell Count” value [2] was 68 and the “Population Apoptotic (%)” value [3] was 52%. For the same compound, the “Population Fragmented Nuclei (%)” value [3] was 11%, the “Population Healthy Nuclei (%)” value [3] was 72% and the “Population Hoechst High Intensity Objects (%)” value [3] was 6%. The “Population Membrane Permeable-Phenotype (%)” value [3] was 21%, the “Population Mitochondria Different-Phenotype (%)” value [3] was 45% and the “Population Mitotic Cells (%)” value [3] was 47%. For the same compound, the “Population Normal (%)” value [3] was 93%, the “Population Pyknosed Nuclei (%)” value [3] was 15% and the “Population Tubulin-Different-Phenotype (%)” value [3] was 70%. For the same compound, the “Total Cell Count” value [3] was 117, the “Population Apoptotic (%)” value [4] was 33% and the “Population Fragmented Nuclei (%)” value [4] was 20%. For the same compound, the “Population Healthy Nuclei (%)” value [4] was 75%, the “Population Hoechst High Intensity Objects (%)” value [4] was 7% and the “Population Membrane Permeable-Phenotype (%)” value [4] was 37%. For the same compound, the “Population Mitochondria Different-Phenotype (%)” value [4] was 48%, the “Population Mitotic Cells (%)” value [4] was 66% and the “Population Normal (%)” value [4] was 92%. The “Population Pyknosed Nuclei (%)” value [4] was 5%, the “Population Tubulin-Different-Phenotype (%)” value [4] was 66% and the “Total Cell Count” value [4] was 65. For the same compound, the “Population Apoptotic (%)” value [5] was 31%, the “Population Fragmented Nuclei (%)” value [5] was 10% and the “Population Healthy Nuclei (%)” value [5] was 76%. The “Population Hoechst High Intensity Objects (%)” value [5] was 5%, the “Population Membrane Permeable-Phenotype (%)” value [5] was 1% and the “Population Mitochondria Different-Phenotype (%)” value [5] was 14%. For the same compound, the “Population Mitotic Cells (%)” value [5] was 68%, the “Population Normal (%)” value [5] was 94% and the “Population Pyknosed Nuclei (%)” value [5] was 13%. The “Population Tubulin-Different-Phenotype (%)” value [5] was 12%, the “Total Cell Count” value [5] was 173 and the “Population Apoptotic (%)” value [6] was 37%. The “Population Fragmented Nuclei (%)” value [6] was 7%, the “Population Healthy Nuclei (%)” value [6] was 82% and the “Population Hoechst High Intensity Objects (%)” value [6] was 1%. For the same compound, the “Population Membrane Permeable-Phenotype (%)” value [6] was 3%, the “Population Mitochondria Different-Phenotype (%)” value [6] was 10% and the “Population Mitotic Cells (%)” value [6] was 62%. For the same compound, the “Population Normal (%)” value [6] was 98%, the “Population Pyknosed Nuclei (%)” value [6] was 10% and the “Population Tubulin-Different-Phenotype (%)” value [6] was 6%. For the same compound, the “Total Cell Count” value [6] was 79, the “Population Apoptotic (%)” value [7] was 87% and the “Population Fragmented Nuclei (%)” value [7] was 22%. The “Population Healthy Nuclei (%)” value [7] was 49%, the “Population Hoechst High Intensity Objects (%)” value [7] was 6% and the “Population Membrane Permeable-Phenotype (%)” value [7] was 29%. For the same compound, the “Population Mitochondria Different-Phenotype (%)” value [7] was 29%, the “Population Mitotic Cells (%)” value [7] was 12% and the “Population Normal (%)” value [7] was 93%. The “Population Pyknosed Nuclei (%)” value [7] was 27%, the “Population Tubulin-Different-Phenotype (%)” value [7] was 47% and the “Total Cell Count” value [7] was 123. For the same compound, the “Population Apoptotic (%)” value [8] was 92%, the “Population Fragmented Nuclei (%)” value [8] was 28% and the “Population Hoechst High Intensity Objects (%)” value [8] was 7%. For the same compound, the “Population Membrane Permeable-Phenotype (%)” value [8] was 19%, the “Population Mitochondria Different-Phenotype (%)” value [8] was 45% and the “Population Mitotic Cells (%)” value [8] was 7%. The “Population Normal (%)” value [8] was 92%, the “Population Pyknosed Nuclei (%)” value [8] was 22% and the “Population Tubulin-Different-Phenotype (%)” value [8] was 51%. The “Total Cell Count” value [8] was 68, the “Population Apoptotic (%)” value [9] was 33% and the “Population Fragmented Nuclei (%)” value [9] was 9%. For the same compound, the “Population Healthy Nuclei (%)” value [9] was 82%, the “Population Hoechst High Intensity Objects (%)” value [9] was 3% and the “Population Membrane Permeable-Phenotype (%)” value [9] was 4%. The “Population Mitochondria Different-Phenotype (%)” value [9] was 14%, the “Population Mitotic Cells (%)” value [9] was 66% and the “Population Normal (%)” value [9] was 96%. For the same compound, the “Population Pyknosed Nuclei (%)” value [9] was 8%, the “Population Tubulin-Different-Phenotype (%)” value [9] was 8% and the “Total Cell Count” value [9] was 231. For the same compound, the “Population Apoptotic (%)” value [10] was 50%, the “Population Fragmented Nuclei (%)” value [10] was 8% and the “Population Healthy Nuclei (%)” value [10] was 78%. The “Population Hoechst High Intensity Objects (%)” value [10] was 1%, the “Population Membrane Permeable-Phenotype (%)” value [10] was 5% and the “Population Mitochondria Different-Phenotype (%)” value [10] was 18%. The “Population Mitotic Cells (%)” value [10] was 50%, the “Population Normal (%)” value [10] was 98% and the “Population Pyknosed Nuclei (%)” value [10] was 12%. The “Population Tubulin-Different-Phenotype (%)” value [10] was 16%, the “Total Cell Count” value [10] was 96 and the “Population Apoptotic (%)” value [11] was 89%. The “Population Fragmented Nuclei (%)” value [11] was 21%, the “Population Healthy Nuclei (%)” value [11] was 37% and the “Population Hoechst High Intensity Objects (%)” value [11] was 5%. For the same compound, the “Population Membrane Permeable-Phenotype (%)” value [11] was 31%, the “Population Mitochondria Different-Phenotype (%)” value [11] was 38% and the “Population Mitotic Cells (%)” value [11] was 10%. For the same compound, the “Population Normal (%)” value [11] was 94%, the “Population Pyknosed Nuclei (%)” value [11] was 41% and the “Population Tubulin-Different-Phenotype (%)” value [11] was 45%. For the same compound, the “Total Cell Count” value [11] was 124, the “Population Apoptotic (%)” value [12] was 92% and the “Population Fragmented Nuclei (%)” value [12] was 24%. The “Population Healthy Nuclei (%)” value [12] was 50%, the “Population Hoechst High Intensity Objects (%)” value [12] was 13% and the “Population Membrane Permeable-Phenotype (%)” value [12] was 55%. For the same compound, the “Population Mitochondria Different-Phenotype (%)” value [12] was 55%, the “Population Mitotic Cells (%)” value [12] was 7% and the “Population Normal (%)” value [12] was 86%. For the same compound, the “Population Pyknosed Nuclei (%)” value [12] was 24%, the “Population Tubulin-Different-Phenotype (%)” value [12] was 58% and the “Total Cell Count” value [12] was 66.
